# Compound activity from PubChem.
# XBP1 UPR activ = adaptive UPR (XBP1) activation. CHO-XBP1 luciferase reporter, IRE1-XBP1 UPR activation, luminescence; percent of tunicamycin response, DMSO as zero. activation, % at 20 µM. hit rate 0.33% among 330,000. AID 463104;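 active means versus positive control, 20 µM dose yields 30% or more activation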;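 further: 100% = tunicamycin at 10 µg/mL and 0% = DMSO only wells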
#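 Material: CHO-XBP1 cells stably carrying IRE1-XBP1-driven luciferase reporter / Amount: 1000 cells per well / Compound: 20 µM, 1% DMSO / Times: 6 h treatment, 37 °C / Detection: luciferase luminescence / Measure: % activation of reporter signal versus tunicamycin and DMSO controls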
# Dynein transport = dynein cargo transport inhibition; 3617.4 mouse cells, GR-EGFP nuclear translocation imaging; test concentration mostly 20 µM; stimulated with dexamethasone, 1 µM; active compounds read low; z-score, hits read low; hit rate 0.47% among 220,000;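 active means plate z-score of nuclear minus cytoplasmic receptor signal below a set negative limit, without overly bright fluorescence or cell loss, cut at about -3.5 in these data, passing the limit was not always enough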;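 further: z-score of nuclear minus cytoplasmic ring GR-EGFP intensity difference per well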
#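 Buffer or medium: Induction medium lacking tetracycline, stripped serum | Also added: Dexamethasone agonist, 1.0 µM final, for 30 min | Timing: 48 h induction, 1 h compound, 30 min dex at 37 °C | Detection: Formaldehyde fixation, Hoechst nuclear stain, 10x automated fluorescence imaging | Measure: Nuclear versus cytoplasmic GR-EGFP signal, averaged per well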
# UPR CHOP act = apoptotic UPR (CHOP) activation; CHO-CHOP luciferase reporter, luminescence; percent of tunicamycin response over DMSO baseline; activation, % at 10 µM; hit rate 0.34% among 330,000;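 active means at 10 µM dose, activation of 40% or more, normalized to positive control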;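 further: 100% = tunicamycin at 10 µg/mL and 0% = DMSO alone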
#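 Dosing – one dose, 10 µM in 0.5% DMSO · System – CHO-CHOP cells, stable luciferase reporter of PERK-eIF2a-CHOP signalling · Input – 500 cells/well · Control set – tunicamycin 10 µg/mL final as positive, DMSO-only wells as negative · Timing – 6 h compound treatment, 37 °C · Measure – % activation vs tunicamycin · Technique – luminescence read with Steady-Glo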
# CHOP inh = inhibitors of CHOP induction in ER stress response | CHO-K1 CHOP-promoter luciferase, tunicamycin-induced, 15-18 h | inhibition, % at 10 µM | hit rate 3.8% among 220,000;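 active means compounds that reduced the stress-induced luciferase reporter signal by more than about 70% of percent inhibition, limit read from the data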;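 further: 0% = tunicamycin plus vehicle and 100% = wells without tunicamycin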
# pCIP destab = lowers stability of the mouse p/CIP coactivator protein | Q05BA5 | F442A p/CIP-EGFP cells, EGFP fluorescence, 16 h | decrease of EGFP signal, % at 10 µM | hit rate 0.01% among 290,000 | AID 1984;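 active means EGFP signal decrease of at least 30% at 10 µM or well 3 SD below plate mean, unless failing retest; inactive means the rest, including hits failing retest or dose response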
# B2AR ag = human beta-2 adrenergic receptor agonism by FAP | P07550 | Am2.2-beta2AR cells, FAP receptor internalization, flow cytometry | response, % (no concentration beside the values) | hit rate 0.43% among 340,000;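 active means response above a set limit, near 3 SD of response in nonfluorescent compounds, cut at about 42% in these data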
# The depositor's hits bear a star; nt = not tested or not shown. Shown is part of a subset that was picked to be rich in hits.
SMILES,XBP1 UPR activ,Dynein transport,UPR CHOP act,CHOP inh,pCIP destab,B2AR ag
COc1ccccc1NC(=O)c1cc2cc(Br)ccc2cc1O,nt,-0.39,nt,88*,-3,30
CC(C)C(=O)Nc1ccc(Cl)cc1-c1nc2ccccc2[nH]c1=O,3,nt,0,nt,-19,-7
Cc1cccc(S(=O)(=O)Nc2cccc3c2C(=O)c2ccccc2-3)c1,0,0.49,0,41,-14,5
CN(C)/C=N/C(=S)Nc1ccccc1Cl,-2,0.18,0,12,14,5
CC(=O)NC(CC(=O)NNC(=O)c1cc2ccccc2cc1O)c1ccccc1 (stereo unspecified),-8,nt,0,nt,-5,3
CC(C)c1ccc(CN2CCC(Oc3ccc(C(=O)N4CCCC4)cc3)CC2)cc1,-4,nt,0,nt,5,4
c1ccc2c(c1)CCN(c1nc3ccccc3n3cnnc13)C2,6,-0.42,0,70*,6,-24
COc1ccccc1C(=O)NNC(=O)c1ccccc1[N+](=O)[O-],-2,0.75,1,25,2,9
COc1ccc(-c2cc3nc(C)n(N)c(=O)c3s2)cc1,-10,1.1,-10,102*,0,-1
CN(C)c1nc(NCc2ccccc2)nc(N/N=C/c2ccc(Cl)cc2Cl)n1,-1,0.38,-3,26,-4,-2
O=C(CSc1nnnn1-c1ccc2c(c1)OCCO2)Nc1nc2c(s1)CCCC2,-3,-0.18,-2,87*,-7,-6
Oc1ccc(COCc2ccccc2)c2cccnc12,11,0.59,74*,nt,-28,0
CC(C)(C)n1nnnc1C(c1cccs1)N1CCCC2(CCCCC2)C1 (stereo unspecified),-2,-0.41,2,15,-21,8
C#CCOCCOCCOCCNc1nc(N2CCN(C(=O)[C@H](CC(N)=O)n3cc(C(N)[C@H](C)CC)nn3)CC2)nc(N2CCN(C(=O)[C@H](CC(N)=O)n3cc(C(N)[C@@H](C)CC)nn3)CC2)n1 (stereo partly specified),-1,nt,1,nt,nt,1
O=C(Nc1ccccc1-c1nnn(CC(=O)N2CCOCC2)n1)c1ccccc1F,-3,-0.43,0,-12,5,-13
Cc1nc(NC(=O)c2ccc(F)cc2)sc1C(=O)Nc1ccc2c(c1)CCC2,-2,0.04,4,82*,-8,-9
CC(=O)Nc1ccc(S(=O)(=O)N2CCN(c3cc(C)ccc3C)CC2)cc1,-1,0.3,-1,75*,7,7
Cc1cc(C)cc(C(=O)NC(=S)Nc2ccc(-c3cc4ccccc4oc3=O)cc2)c1,1,2,3,67,2,-3
CC(C)c1nc(SCC(=O)N2CCCc3ccccc32)c2c(=O)n(C)c(=O)n(C)c2n1,-1,0.16,7,88*,-4,22
COc1ccc(C)cc1NC(=O)c1cc2c(=O)n3ccccc3nc2n1C,1,0.45,0,-24,-25,-1
CCOC(=O)c1c(NC(=O)COC)sc(C)c1C,4,1,-3,16,20,-5
Cc1nc(NC(=O)/C=C/c2ccc(Cl)cc2Cl)sc1C(=O)N(C)C,0,-0.46,0,85*,-18,1
O=[N+]([O-])c1cc(CN2CCN(c3cccc(C(F)(F)F)c3)CC2)c2cccnc2c1O,1,0.16,1,87*,-12,-5
COCC(=O)n1nc(-c2ccccc2)nc1NCc1ccccc1,0,1.6,2,27,-4,-5
C#CCOCCOCCOCCNc1nc(N2CCN(C(=O)[C@H](Cc3cc4ccccc4[nH]3)n3cc([C@@H](N)Cc4ccc(O)cc4)nn3)CC2)nc(N2CCN(C(=O)[C@H](Cc3cc4ccccc4[nH]3)n3cc([C@@H](N)CC(C)C)nn3)CC2)n1,nt,-0.5,nt,-14,-2,73*
SMILES,XBP1 UPR activ,Dynein transport,UPR CHOP act,CHOP inh,pCIP destab,B2AR ag
O=c1c2ccccc2[nH]c(=S)n1CCCN1CCN(c2ccccc2F)CC1,-3,nt,3,nt,2,3
O=C(CN1CCN(c2ccc(F)cc2)CC1)Nc1cccnc1Cl,1,-0.2,-2,7,9,-1
CCNC(=O)c1cc2c(=O)n3cccc(C)c3nc2n(CCc2ccccc2)c1=N,-2,-1.2,1,-7,-8,89*
Cc1cc(Oc2ccccc2)nc(-c2ccccc2)n1,3,-0.61,0,78*,-1,-20
Cc1ccc(-c2csc(N3CCC(C(N)=O)(N4CCCCC4)CC3)n2)cc1,-1,-0.34,0,82*,-8,12
Cc1cc(C)c2cc(CN(Cc3nnnn3C3CCCCC3)CC3CCCO3)c(=O)[nH]c2c1 (stereo unspecified),-2,-0.51,-1,71*,-12,-2
O=C(Nc1ccc(OC(F)F)c(Cl)c1)C(c1ccccc1)c1ccccc1,0,-0.022,-3,70*,-8,12
O=C(CSc1ccccc1F)NC(=O)c1ccc(Cl)cc1,-1,nt,0,nt,nt,0
OCCCNCc1ccc(N(c2ccccc2)c2ccccc2)cc1,-4,nt,1,nt,-11,10
Cc1cc(-c2nnc3n2N=C(c2ccc(-c4ccccc4)cc2)CS3)n[nH]1,9,-0.25,7,-18,-22,0
CCN1C/C(=C\c2cccc([N+](=O)[O-])c2)C(=O)/C(=C/c2cccc([N+](=O)[O-])c2)C1,nt,-3.7*,nt,108*,-9,85*
Cc1cc(C)nc(SCC(CSc2nc(C)cc(C)n2)C(=O)O)n1,-1,0.18,0,-3,-8,7
CC(C)C(=O)NC(NC(=O)C(C)C)c1ccc([N+](=O)[O-])cc1,-1,-0.35,-1,2,16,9
CCNC(=O)NC(=O)C(C)OC(=O)c1oc2ccc(OCC)cc2c1C (stereo unspecified),-2,-0.29,-2,35,-2,-19
Cc1ccc(C2=NN(CCC(=O)NCc3ccc4c(c3)OCO4)C(=O)CC2)cc1,0,-0.51,1,43,-5,-11
Cc1cc(/C=C2\SC(=Nc3ccccc3)NC2=O)c(C)n1-c1ccc(S(N)(=O)=O)cc1,7,1.3,0,92*,-6,18
